The values below come from ChEMBL document CHEMBL1140765, “Synthesis and biological evaluation of 2-trifluoromethyl/sulfonamido-5,6-diaryl substituted imidazo[2,1-b]-1,3,4-thiadiazoles: a novel class of cyclooxygenase-2 inhibitors” (Bioorg Med Chem, 2008).

The structures appear in SMILES notation.

Assay [1] deals with Rattus norvegicus. As to the kind of experiment: Antiinflammatory activity in Albino rat assessed as reduction of carrageenan-induced paw edema volume at 10 mg/kg, po after 2 hrs. On the set-up: scale not given: the % may be the effect or the level left. The assay is classed as functional. The gist of the method:
(§1)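 Male albino rats, six per group, were dosed orally. One hour later they received a subplantar injection of 0.05 mL of 1% carrageenan in 0.9% sterile solution into the left hind paw. Paw volume was read by digital plethysmometer at 0, 2 and 4 h. Percent reduction was calculated as (1 − treated/vehicle control edema volume) × 100, and values are given as mean ± SE.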
A general note: Carrageenan injected into the paw causes an acute inflammation.

Assay [2] has as its target T1, Prostaglandin G/H synthase 1 (Ovis aries) (UniProt P05979).
T1 sequence (whole entry): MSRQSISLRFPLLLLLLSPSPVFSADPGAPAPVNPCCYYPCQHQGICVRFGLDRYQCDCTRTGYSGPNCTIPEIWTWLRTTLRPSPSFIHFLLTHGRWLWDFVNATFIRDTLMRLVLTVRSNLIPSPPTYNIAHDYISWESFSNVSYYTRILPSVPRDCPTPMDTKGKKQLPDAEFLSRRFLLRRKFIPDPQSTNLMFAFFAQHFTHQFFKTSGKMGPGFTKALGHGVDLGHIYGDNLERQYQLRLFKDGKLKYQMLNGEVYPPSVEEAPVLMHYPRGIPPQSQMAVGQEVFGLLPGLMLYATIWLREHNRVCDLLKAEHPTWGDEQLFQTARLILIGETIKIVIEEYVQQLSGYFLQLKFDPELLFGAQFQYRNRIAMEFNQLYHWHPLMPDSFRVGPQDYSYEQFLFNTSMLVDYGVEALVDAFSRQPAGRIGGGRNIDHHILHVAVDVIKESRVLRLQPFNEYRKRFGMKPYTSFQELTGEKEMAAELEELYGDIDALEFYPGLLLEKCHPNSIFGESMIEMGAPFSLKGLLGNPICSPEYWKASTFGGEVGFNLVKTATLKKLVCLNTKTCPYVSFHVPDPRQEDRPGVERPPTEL
The experiment in a line: Inhibition of ovine COX1 at 10 uM. The gist of the method:
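Ovine COX-1 activity was measured with a colorimetric inhibitor assay kit that reads the enzyme's peroxidase component. Oxidized TMPD was monitored at 590 nm during reduction of PGG2 to PGH2. Runs were done in duplicate.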

For assay [3], the system named is Rattus norvegicus. As to the kind of experiment: Antiinflammatory activity in Albino rat assessed as reduction of carrageenan-induced paw edema volume at 10 mg/kg, po after 4 hrs. The arrangement: scale not given: the % may be the effect or the level left. Format: functional. The gist of the method: as §1
For assay [4], the target named is T2, Prostaglandin G/H synthase 1 (Ovis aries, UniProt P05979).
T2 sequence (P05979 whole entry): T1 sequence (whole entry)
The experiment in a line: Inhibition of ovine COX1. The gist of the method:
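Ovine enzyme, colorimetric kit assay read through the peroxidase component: oxidised TMPD appearing during PGG2 to PGH2 reduction monitored at 590 nm; values reported as IC50 in µM, duplicate experiments.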

For orientation: inhibition means the drop in the measured response relative to a control, in per cent. By IC50 is commonly meant the concentration at which inhibition is half-maximal.

As to `COc1ccc(-c2c(-c3ccccc3)nc3sc(C(F)(F)F)nn23)cc1`, the figures for the Activity in the assay on Rattus norvegicus [1] and in the assay with Rattus norvegicus [3] were 29.62% and 42.32%, respectively. In addition, the inhibition in assay [2] was 30.6%.

Take `COc1ccc(-c2nc3sc(S(N)(=O)=O)nn3c2-c2ccc(OC)cc2)cc1`: the Activity came out at 24.68% in the assay on Rattus norvegicus [1] and 37.05% with Rattus norvegicus [3]. This compound displayed an inhibition in assay [2] of 28.1%.

In the case of `COc1ccc(-c2nc3sc(C(F)(F)F)nn3c2-c2ccc(OC)cc2)cc1`, the values for the Activity in the assay on Rattus norvegicus [1] and in the assay on Rattus norvegicus [3] were 38.03% and 48.78%, respectively. Further, the inhibition in assay [2] came out at 15.5%.

For the compound `Cc1ccc(-c2cc(C(F)(F)F)nn2-c2ccc(S(N)(=O)=O)cc2)cc1` [CELECOXIB], the Activity turned out to be 48.31% in the assay on Rattus norvegicus [1] and 64.83% in the assay with Rattus norvegicus [3].

`COc1ccc(-c2c(-c3ccc(SC)cc3)nc3sc(C(F)(F)F)nn23)cc1`: the Activity amounted to 42.38% in the assay on Rattus norvegicus [1] and 66.16% in the assay on Rattus norvegicus [3]. In assay [2], this compound showed an inhibition of 10.5%.

For the compound `COc1ccc(-c2c(-c3ccc(S(C)(=O)=O)cc3)nc3sc(S(N)(=O)=O)nn23)cc1`, the Activity in the assay on Rattus norvegicus [1] was determined as 54.28%; in the assay with Rattus norvegicus [3] it was 61.29%. In assay [2], this compound displayed an inhibition of 13.3%. The compound also came in with an IC50 in assay [4] above 50 µM.

`COc1ccc(-c2c(-c3ccc(F)cc3)nc3sc(S(N)(=O)=O)nn23)cc1`: the Activity in the assay with Rattus norvegicus [1] is on record as 43.49%; in the assay on Rattus norvegicus [3], 51.72%. In assay [2], the inhibition is 12.9%.

Turning to `CS(=O)(=O)c1ccc(-c2nc3sc(C(F)(F)F)nn3c2-c2ccccc2)cc1`, the Activity in the assay with Rattus norvegicus [1] is reported as 46.73%; in the assay on Rattus norvegicus [3], 70.09%. Also, in assay [2], the inhibition was found to be 8.6%. This compound displayed an IC50 in assay [4] above 50 µM.

As to `CSc1ccc(-c2nc3sc(C(F)(F)F)nn3c2-c2ccccc2)cc1`, the Activity in the assay on Rattus norvegicus [1] is recorded as 37.64%; with Rattus norvegicus [3] it was 54.16%. The compound further came in with an inhibition in assay [2] of 14.2%.
